The record followed here is PubChem BioAssay AID1448 (The Scripps Research Institute Molecular Screening Center, 2008).

In all, about 220,000 compounds went through this assay and about 630 (0.29%) were called active.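 The calls were made as follows: active = activation above its plate's cutoff, the mean activation of the plate's test wells plus 3 SD (cut at about 12% in these data); inactive = the rest.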 Shown is part of a subset that was picked to be rich in actives.

Sequence of Mucolipin-3 (Homo sapiens) (Q8TDD5 whole entry, looked up): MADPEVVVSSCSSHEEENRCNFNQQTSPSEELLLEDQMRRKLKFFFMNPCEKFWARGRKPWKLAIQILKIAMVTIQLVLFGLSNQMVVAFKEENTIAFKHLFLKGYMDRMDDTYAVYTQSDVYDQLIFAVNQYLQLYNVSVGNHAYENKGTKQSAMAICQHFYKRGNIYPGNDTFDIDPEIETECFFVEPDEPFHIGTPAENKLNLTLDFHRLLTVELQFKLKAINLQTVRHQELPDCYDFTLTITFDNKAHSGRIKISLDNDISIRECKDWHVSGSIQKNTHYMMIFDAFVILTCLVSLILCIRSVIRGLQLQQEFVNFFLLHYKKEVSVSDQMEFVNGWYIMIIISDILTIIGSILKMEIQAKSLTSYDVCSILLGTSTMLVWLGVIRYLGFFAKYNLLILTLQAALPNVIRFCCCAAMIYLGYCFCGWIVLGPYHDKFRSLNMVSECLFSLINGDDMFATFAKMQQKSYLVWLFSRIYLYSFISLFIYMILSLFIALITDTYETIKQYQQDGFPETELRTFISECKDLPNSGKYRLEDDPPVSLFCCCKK

For the assay, the target named is Mucolipin-3 (Homo sapiens) (UniProt Q8TDD5). In words: activators of mucolipin-3 cation channel – cell-based, HEK293 TRPML3-YFP, Fluo-8 calcium fluorescence, 3 µM, primary screen (AID 1448).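 Also: 0% = DMSO only wells and 100% = carbachol wells.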 The following applies: at 3 µM, hits give high values, 100% = the carbachol control signal. The method, boiled down:
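system = HEK293 cells stably carrying human TRPML3-YFP | doses = one concentration, 3 µM nominal, 0.3% DMSO | timing = dye loading 1 h 37 °C then 30 min ambient, 125 s read | detection = Fluo-8 calcium dye fluorescence, ex 470-495, em 515-575 nm | benchmarks = high control carbachol 87 µM, low control DMSO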
Regarding `COC(=O)c1ccccc1N=Nc1c(C)[nH][nH]c1=O`, the activation was 0.25% (inactive).

Take `COc1ccc(S(=O)(=O)N2CCCC2)c(C)c1C`: the activation is 13.3% (active).

As to `CCN(CC)c1ccc2cc(C(N)=O)/c(=N\NC(=O)c3ccncc3)oc2c1`, the activation was 22.1% (active).

As to `COc1ccc(N(Cc2ccccc2)S(=O)(=O)c2cccc(C(=O)O)c2)cc1`, the activation is 0.34% (inactive).

Take `O=C(CN1CCN(C(=S)NC2CCCC2)CC1)Nc1ccc(Oc2ccccc2)cc1`: the activation is 3.02% (inactive).

For `CCN(CC)c1ccc(C(=O)c2cnc(/N=C/N(C)C)s2)cc1`, the activation is -0.38% (inactive).

In the case of `Cc1ccc(C2=N/C(=C\c3ccc(OS(=O)(=O)c4ccc(C)cc4)cc3)C(=O)O2)cc1`, the activation was 0.55% (inactive).

For `Cc1[nH]c2c(C(=O)N3CCCC(CCC(=O)NCc4ccccc4F)C3)cccc2c1C` (centres undefined), the activation is -0.04% (inactive).

For `COc1cc(-c2cc(C(=O)OCC(=O)Nc3ccc4c(c3)OCO4)c3ccccc3n2)cc(OC)c1OC`, the activation is -0.31% (inactive).

Regarding `CC(C)CN(CC(C)C)CC(O)CN(c1ccccc1)S(=O)(=O)c1ccccc1[N+](=O)[O-]` (centres undefined), the activation is -1.13% (inactive).

For `O=C(c1cccc(F)c1)N1CCN(c2ccc([N+](=O)[O-])c3cccnc23)CC1`, the activation was 0.25% (inactive).

With `O=S(=O)(N1CCCCC1)N1CCNCC1`, the activation was 0.7% (inactive).

Take `O=C(COC(=O)CC1CC2CCC1C2)NC(=O)NC1CCCC1` (centres undefined): the activation was 0% (inactive).

With `O=C(NC(CC(=O)N1CCN(c2ccccc2)CC1)c1ccccc1)c1ccccc1Cl` (centres undefined), the activation was -0.24% (inactive).

As to `CC(C)N(C(=O)CSc1nc(COc2ccccc2)nc2ccccc12)C(C)C`, the activation was -1.84% (inactive).

Regarding `O=C(NCCN1C(=O)S/C(=C\c2cccnc2)C1=O)c1ccc(S(=O)(=O)N2CCCC2)cc1`, the activation was -0.11% (inactive).

For `CCOc1ccc(S(=O)(=O)N2CCCCCC2)c2ccccc12`, the activation is 101% (active).

Regarding `O=C(COC(=O)c1ccc(NS(=O)(=O)c2cccs2)cc1O)Nc1ccc(F)cc1`, the activation is 0.82% (inactive).

As for `CN(Cc1nc(-c2cnccn2)no1)Cc1n[nH]c2c1CCCCC2`, the activation was 0.69% (inactive).

On to `Cc1ccc(CN(C)CC(=O)Nc2cccc([N+](=O)[O-])c2)o1`, for which the activation is -0.52% (inactive).

Consider `COc1ccc(Br)cc1CN(C)CC(=O)Nc1cc(Cl)cc(Cl)c1`, for which the activation is 0.63% (inactive).

For the compound `Cc1cccc(OCC(=O)NC(=S)Nc2ccccc2N2CCOCC2)c1`, the activation was 0.19% (inactive).

With `Cc1cs/c(=N\N=C\c2ccc(O)cc2)n1Cc1ccco1`, the activation is -0.12% (inactive).

In the case of `CCOC(=O)CC1C(=O)NCCN1C(=O)COc1ccc(Br)cc1C` (centres undefined), the activation is -0.14% (inactive).

For the compound `COc1ccc(C(=O)NC(=S)NNC(=O)c2c(-c3ccccc3)noc2C)cc1`, the activation is 31.2% (active).

Regarding `COc1ccc(-c2cn(-c3ccc(OC)cc3)c(=S)[nH]2)cc1`, the activation is 0.32% (inactive).

For `COC(=O)C1=C(C)N(c2ccc(Br)cc2)C(=O)/C1=C\c1ccco1`, the activation is 0.24% (inactive).

As for `Cc1nn(C)cc1N1C(=O)c2cccc3c(N)ccc(c23)C1=O`, the activation is 16.9% (active).

As for `O=C(COC(=O)c1c2c(nc3ccccc13)/C(=C\c1cccs1)CCC2)Nc1ccccc1Cl`, the activation is 0.46% (inactive).

`COC(=O)c1ccc(NC(=O)c2ccccc2NS(=O)(=O)c2ccccc2)cc1`: the activation is 11.1% (inactive).

On to `CCOC(=O)N1CCN(C(=O)CN(c2ccc(C)c(C)c2)S(=O)(=O)c2ccccc2)CC1`, for which the activation was 0.07% (inactive).

Take `COc1cc(OC)cc(C(=O)N[C@H](C(=O)Nc2nc3ccccc3[nH]2)C(C)C)c1`: the activation was 0.87% (inactive).

Regarding `O=C(O)CCC(=O)Nc1nc2ccc([N+](=O)[O-])cc2s1`, the activation was 0.5% (inactive).

Consider `CCC(C(=O)Nc1ccc2c(c1)OCCO2)c1ccccc1` (centres undefined), for which the activation is -0.06% (inactive).

As for `COc1cccc(NC(=O)CN2CCN(c3nc(-c4cccc(OC)c4)cs3)CC2)c1`, the activation is 0.54% (inactive).

Regarding `COc1cc(/C=N/Nc2nc3ccccc3s2)ccc1O`, the activation is -0.85% (inactive).

Turning to `CC(=O)Oc1ccccc1C(=O)Nc1ncc([N+](=O)[O-])s1`, the activation is 16.7% (active).

For the compound `COc1ccc(-c2noc(CN(C)S(=O)(=O)c3ccc(C)cc3)n2)cc1`, the activation is 138% (active).

On to `O=S(=O)(Nc1cc(S(=O)(=O)N2CCOCC2)ccc1N1CCCC1)c1cccs1`, for which the activation was -0.45% (inactive).

Take `CCn1c(SCC(=O)Nc2nccs2)nnc1-c1ccco1`: the activation is 0.4% (inactive).

Regarding `Cc1cc(Cl)ccc1OCc1nc(-c2ccncc2)no1`, the activation was -0.07% (inactive).

As to `Cc1nnc(N/N=C/C2CC=CCC2)[nH]c1=O` (centres undefined), the activation was 1.13% (inactive).

`Cn1ccc(NC(=O)Nc2ccc(Cl)cc2)n1`: the activation was 1.03% (inactive).

Turning to `O=C1NCC(=O)N(Cc2ccccc2)/C1=C/c1ccccc1`, the activation was 1.86% (inactive).

Consider `NS(=O)(=O)c1ccc(NC(=O)COC(=O)c2c3c(nc4ccccc24)/C(=C\c2ccc4c(c2)OCO4)CCC3)cc1`, for which the activation was 24% (active).

For `CCN1/C(=C/C(=S)Nc2ccccc2)Sc2ccccc21`, the activation is -0.23% (inactive).

Consider `COCCNC(=S)N1CCN(C)CC1`, for which the activation is 0.99% (inactive).

Take `COc1ccc(-c2noc(-c3ccc(C)cc3)n2)cc1`: the activation was 1.08% (inactive).

On to `Cc1[nH]n(-c2ccccc2)c(=O)c1N=Nc1ccccc1C(=O)N1CCCCC1`, for which the activation was 0.09% (inactive).

On to `O=C(Nc1ccc(N2CCN(C(=O)c3ccccc3)CC2)c(Cl)c1)c1ncn[nH]1`, for which the activation was -0.11% (inactive).

For `O=C(NCCc1c[nH]c2ccccc12)C(=O)NCC1CCCO1` (centres undefined), the activation was 0.08% (inactive).

As to `CCN1/C(=C/c2ccc3ccc(C)cc3[n+]2CC)Sc2ccccc21`, the activation was 12.7% (active).

With `O=C(NC(Nc1nc2ccc([N+](=O)[O-])cc2s1)(C(F)(F)F)C(F)(F)F)c1ccccc1`, the activation was 13% (active).

For `COc1cccc(CC(=O)N2CCCC(CCC(=O)N3CCN(c4ccccn4)CC3)C2)c1` (centres undefined), the activation is 2.9% (inactive).

Turning to `CCS(=O)(=O)Nc1ccc(C2=NN(C(C)=O)C(c3cccs3)C2)cc1` (centres undefined), the activation was 0.2% (inactive).

For the compound `Cn1c2c(c(=O)n(C)c1=O)C(c1cccc(F)c1)C(C#N)=C(N)O2` (centres undefined), the activation was 0.03% (inactive).

Regarding `S=c1nc(C23CC4CC(CC(C4)C2)C3)nc2sccn12`, the activation was 0.26% (inactive).

For the compound `CC(C)c1c(O)nc(SCCOc2ccc(Cl)cc2)[nH]c1=O`, the activation is 0.56% (inactive).

Take `O=C(NNS(=O)(=O)Cc1ccccc1)c1ccc([N+](=O)[O-])cc1`: the activation is 0.34% (inactive).

Take `N#C/C(=C/c1ccc(N2CCCCC2)o1)C(=O)NCCc1c[nH]c2ccccc12`: the activation is 15.6% (active).

Turning to `Cc1cccc(CSc2ccc(-c3cccs3)nn2)c1`, the activation was 0.19% (inactive).

Turning to `CC1(C)CCCC2=C1CC1C(=O)N(c3ccccc3)C(=O)C1C2` (centres undefined), the activation is 22.9% (active).

Consider `CN(C)CCNC(CC(=O)Nc1ccc(Cl)c(Cl)c1)C(=O)O` (centres undefined), for which the activation was -0.13% (inactive).

Turning to `CCN(CC)S(=O)(=O)c1ccc(C)c(NC(=O)COc2ccc(Br)cc2Cl)c1`, the activation is 0.13% (inactive).

As for `O=C1/C(=C/c2cccs2)SC(=S)N1C1CCS(=O)(=O)C1` (centres undefined), the activation was 0.54% (inactive).

Take `COc1ccc(Cl)cc1N(CC(=O)N/N=C/c1ccc(OCC(N)=O)cc1)S(C)(=O)=O`: the activation was 0.86% (inactive).

On to `CC(C[N+](C)(C)C)OC(N)=O` (centres undefined), for which the activation is 3.52% (inactive).

Consider `CCN1CCN(CCNC(=O)c2ccc(/C=C3/Sc4ccccc4N(Cc4cccc(C)c4)C3=O)cc2)CC1`, for which the activation was 1.89% (inactive).

For `CCn1c(CSc2ncccn2)nnc1SCC(=O)N1c2ccccc2CC1C` (centres undefined), the activation is -0.71% (inactive).

Consider `COc1ccccc1Cn1c(C)nnc1-c1cnn(C)c1N`, for which the activation was -0.66% (inactive).

Consider `Cc1cc(C)cc(C(=O)NCC(=O)OCC(=O)N2CCCCC2)c1`, for which the activation was 0.67% (inactive).

Consider `O=C(O)C(c1ccccc1)C1(O)CCCCC1` (centres undefined), for which the activation is 1.12% (inactive).

For `Cc1nn(CC(=O)Nc2ccc3c(c2)OCO3)c(C)c1[N+](=O)[O-]`, the activation is -0.67% (inactive).

Take `CCOC(=O)CC1C(=O)NCCN1c1nc2c(C)cccn2c(=O)c1/C=C1\SC(=S)N(C(C)CC)C1=O` (centres undefined): the activation is 11.9% (active).

In the case of `O=S(=O)(c1ccc(NC(=S)NN=C(C2CC2)C2CC2)cc1)N1CCOCC1`, the activation is 0.74% (inactive).

Consider `Nc1scc[n+]1Cc1cccc2cccnc12`, for which the activation was 0.56% (inactive).

`CCN(CC)c1ccc2cc(C(=O)O)c(=O)oc2c1`: the activation was 0.92% (inactive).

For `COc1ccc(C(=O)NC(=S)NNC(=O)CCc2ccccc2)cc1`, the activation is 2.05% (inactive).

As for `Cc1nc(COc2cccc(Cl)c2)sc1C(=O)/C=C/N(C)C`, the activation was -0.16% (inactive).

Take `CCCN(C(=O)CSc1nnnn1C)c1c(N)n(Cc2ccccc2)c(=O)[nH]c1=O`: the activation was -0.23% (inactive).

On to `Cc1ccnc(NC(=O)c2ccc(Cl)c([N+](=O)[O-])c2)c1`, for which the activation is 0.05% (inactive).

As for `NS(=O)(=O)c1ccc(NC(=O)COC(=O)c2cc3ccccc3oc2=O)cc1`, the activation was 0.31% (inactive).

For the compound `O=C(Cc1c(F)cccc1Cl)Nc1ncc([N+](=O)[O-])s1`, the activation is 10.9% (inactive).

As to `OCC(O)CN(c1ccccc1)c1ccccc1` (centres undefined), the activation is 0.25% (inactive).

For the compound `O=C(CN1CCN(c2nc(-c3ccccc3)cs2)CC1)NCc1ccc2c(c1)OCO2`, the activation is 0.02% (inactive).

In the case of `CC1=CC2=NC(=O)/C(=C/c3coc4ccccc4c3=O)C(=N)N2O1`, the activation is 18.6% (active).

As to `CCC(C(=O)OCC(=O)Nc1ccc(C(=O)Nc2ccc(OC)cc2)cc1)c1ccccc1` (centres undefined), the activation was 1.2% (inactive).

In the case of `CN(c1ccccc1)c1ccc(/C=c2\s/c(=C(/C#N)C(=O)C(C)(C)C)n(Cc3ccco3)c2=O)cc1`, the activation is 14.8% (active).

Turning to `CC(=O)c1ccc(-c2ccc(Cn3c(C)nc4cc(N)c(C)nc43)cc2)cc1`, the activation was 0.69% (inactive).

With `CC1=CC(C)(C)N(C(=O)CSc2nccn2C)c2cc(C)ccc21`, the activation is -1.12% (inactive).

Turning to `O=C(NCc1cccnc1)C(=O)Nc1nc(-c2ccccc2)cs1`, the activation was 0.51% (inactive).

With `Nc1c(C(=O)c2cccs2)sc2nsc(SCCN3CCCCC3)c12`, the activation was 23.1% (active).

Consider `O=C(CSc1nnc2ccc(-c3ccncc3)nn12)N1CCCCC1`, for which the activation is -0.71% (inactive).

With `COc1ccc(S(=O)(=O)NC(C)C(=O)Nc2cccc([N+](=O)[O-])c2)cc1` (centres undefined), the activation is -0.47% (inactive).
